Experimental data reported in ChEMBL document CHEMBL4725480 (ACS Med Chem Lett, 2020).
Calls of active or inactive are those of the source. The calls are words filed in the database; no cut-off is given here.

Key:
[1] = target: NAD-dependent protein deacylase sirtuin-6 (Homo sapiens) (UniProt Q8N6T7); test: Activation of N-terminal His-tagged human SIRT6 (1 to 355 residues) expressed in Escherichia coli M15(pREP4) assessed as increase in deacetylation activity using acetyl-H3K9 peptide as substrate incubated for 2 hrs in presence of NAD+ by mass spectrometric analysis relative to control
Outline: (§1)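 Deacetylation measured by mass spectrometry using an unlabelled acetylated peptide that represents the physiological histone H3 Lys9 site (H3K9ac); compound tested across a dose range.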

[2] = target: NAD-dependent protein deacylase sirtuin-6 (Homo sapiens) (UniProt Q8N6T7); test: Activation of N-terminal His-tagged human SIRT6 (1 to 355 residues) expressed in Escherichia coli M15(pREP4) assessed as increase in deacetylation activity using FdL1 substrate peptide incubated for 1 hr in presence of NAD+ by fluorescence assay; settings: filed as activator
Outline: (§2)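 Deacetylation assay with the fluorophore-labelled FdL substrate, run alongside a control for artificial effects from the compound interacting with the fluorophore; fluorescence read-out.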

[3] = target: NAD-dependent protein deacylase sirtuin-6 (Homo sapiens) (UniProt Q8N6T7); test: Activation of N-terminal His-tagged human SIRT6 (1 to 355 residues) expressed in Escherichia coli M15(pREP4) assessed as increase in deacetylation activity using acetyl-H3K9 peptide as substrate incubated for 2 hrs in presence of NAD+ by mass spectrometric analysis; settings: filed as activator; outline: as §1
[4] = target: T1, NAD-dependent protein deacetylase sirtuin-1 (Homo sapiens, UniProt Q96EB6); test: Inhibition of N-terminal His-tagged human full length recombinant SIRT1 expressed in Escherichia coli at 250 to 1000 uM by fluorescence based analysis; settings: dose 250-1000 µM
T1 sequence (Q96EB6 whole entry): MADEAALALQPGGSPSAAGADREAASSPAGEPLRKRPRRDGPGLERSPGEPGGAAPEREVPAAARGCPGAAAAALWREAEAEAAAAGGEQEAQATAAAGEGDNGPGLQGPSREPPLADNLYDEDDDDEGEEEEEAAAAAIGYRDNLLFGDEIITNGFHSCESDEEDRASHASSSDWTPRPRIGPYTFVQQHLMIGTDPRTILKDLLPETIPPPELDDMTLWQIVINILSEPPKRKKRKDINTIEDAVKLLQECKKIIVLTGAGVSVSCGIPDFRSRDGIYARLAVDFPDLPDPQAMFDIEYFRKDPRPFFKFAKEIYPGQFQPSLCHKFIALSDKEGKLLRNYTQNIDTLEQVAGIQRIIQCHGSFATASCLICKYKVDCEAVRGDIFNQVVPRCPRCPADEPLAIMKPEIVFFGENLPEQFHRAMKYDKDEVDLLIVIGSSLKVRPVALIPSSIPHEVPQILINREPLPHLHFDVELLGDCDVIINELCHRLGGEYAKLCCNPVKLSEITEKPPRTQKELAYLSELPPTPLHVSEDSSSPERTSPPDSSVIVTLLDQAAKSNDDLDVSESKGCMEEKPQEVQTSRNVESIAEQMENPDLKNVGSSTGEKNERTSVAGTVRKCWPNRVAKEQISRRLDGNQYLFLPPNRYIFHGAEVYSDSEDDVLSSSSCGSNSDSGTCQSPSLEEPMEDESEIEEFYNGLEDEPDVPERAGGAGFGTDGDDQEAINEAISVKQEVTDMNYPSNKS

[5] = target: T2, NAD-dependent protein deacetylase sirtuin-2 (Homo sapiens, UniProt Q8IXJ6); test: Inhibition of N-terminal His-tagged human recombinant SIRT2 (55 to 356 residues) expressed in Escherichia coli Rossetta2 cells assessed as decrease in substrate deacetylation activity using QPK(acetyl-K) as substrate at 250 to 1000 uM incubated for 30 mins by fluorescence based analysis; settings: 0.5 h, dose 250-1000 µM
T2 sequence (Q8IXJ6 whole entry): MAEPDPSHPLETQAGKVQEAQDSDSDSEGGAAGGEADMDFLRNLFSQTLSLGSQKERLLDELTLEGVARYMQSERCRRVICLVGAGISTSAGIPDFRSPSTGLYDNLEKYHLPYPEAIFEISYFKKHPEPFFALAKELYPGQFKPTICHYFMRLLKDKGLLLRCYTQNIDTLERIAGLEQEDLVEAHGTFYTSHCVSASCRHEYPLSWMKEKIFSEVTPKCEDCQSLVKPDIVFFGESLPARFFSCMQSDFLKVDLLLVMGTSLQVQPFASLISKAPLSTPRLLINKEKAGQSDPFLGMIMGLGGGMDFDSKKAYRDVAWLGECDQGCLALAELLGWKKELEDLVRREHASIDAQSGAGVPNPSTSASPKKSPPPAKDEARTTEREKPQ

[6] = target: T3, NAD-dependent protein deacetylase sirtuin-3, mitochondrial (Homo sapiens, UniProt Q9NTG7); test: Inhibition of N-terminal His-tagged human recombinant SIRT3 (118 to 399 residues) expressed in Escherichia coli assessed as decrease in substrate deacetylation using QPK(acetyl-K) as substrate at 250 to 1000 uM incubated for 30 mins by fluorescence based analysis; settings: 0.5 h, dose 250-1000 µM
T3 sequence (Q9NTG7 whole entry): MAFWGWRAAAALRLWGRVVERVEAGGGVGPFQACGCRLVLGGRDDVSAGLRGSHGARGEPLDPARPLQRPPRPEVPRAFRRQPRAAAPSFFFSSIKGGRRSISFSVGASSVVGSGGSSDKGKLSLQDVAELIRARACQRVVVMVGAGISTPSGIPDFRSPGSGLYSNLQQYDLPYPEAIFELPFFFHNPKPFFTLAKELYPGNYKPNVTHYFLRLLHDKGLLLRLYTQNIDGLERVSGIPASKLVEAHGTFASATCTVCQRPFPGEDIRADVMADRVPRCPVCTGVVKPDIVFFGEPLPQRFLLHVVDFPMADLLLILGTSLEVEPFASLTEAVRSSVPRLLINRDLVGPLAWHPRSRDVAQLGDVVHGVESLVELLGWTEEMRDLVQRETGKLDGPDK

[7] = target: NAD-dependent protein deacylase sirtuin-6 (Homo sapiens) (UniProt Q8N6T7); test: Activation of His-tagged N-terminal truncated human SIRT6 (13 to 355 residues) expressed in Escherichia coli BL21 (DE3) codon+ cells assessed as increase in deacetylation activity using acetyl-H3K9 peptide as substrate incubated for 2 hrs in presence of NAD+ by mass spectrometric analysis relative to control; settings: filed as activator
[8] = target: NAD-dependent protein deacylase sirtuin-6 (Homo sapiens) (UniProt Q8N6T7); test: Activation of N-terminal His-tagged human SIRT6 (1 to 355 residues) expressed in Escherichia coli M15(pREP4) assessed as increase in substrate deacetylation activity using FdL1 substrate peptide at 250 to 1000 uM incubated for 1 hr in presence of NAD+ by fluorescence assay; settings: filed as activator, dose microM 250-1000, time 1.0 hrs; outline: as §2

NAD-dependent protein deacylase sirtuin-6 (Homo sapiens), sequence (Q8N6T7 whole entry, the tested form may be a part): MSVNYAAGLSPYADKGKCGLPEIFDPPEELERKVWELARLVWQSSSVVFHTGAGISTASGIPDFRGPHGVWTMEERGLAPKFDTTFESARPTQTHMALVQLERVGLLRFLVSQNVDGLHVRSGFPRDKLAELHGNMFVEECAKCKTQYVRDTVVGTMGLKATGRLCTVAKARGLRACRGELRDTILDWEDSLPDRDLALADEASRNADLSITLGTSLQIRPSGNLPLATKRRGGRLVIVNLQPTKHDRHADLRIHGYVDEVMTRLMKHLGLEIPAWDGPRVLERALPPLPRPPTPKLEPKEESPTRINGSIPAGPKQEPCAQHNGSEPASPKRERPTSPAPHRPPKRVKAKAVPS

In the case of CC(C)n1c(/C=C/C(O)CC(O)CC(=O)O)c(-c2ccc(F)cc2)c2ccccc21 (stereo not drawn) [FLUVASTATIN], the fold change (FC) [1] is reported as over 3, the Activity [2] is reported as “Active” and the Activity [3] is reported as “Dose-dependent effect”. For the same compound, the “inhibition (INH)” value [4] was “Active”, the “inhibition (INH)” value [5] was “Active” and the “inhibition (INH)” value [6] was “Active”. The fold change (FC) [7] was 4 and the Activity [8] was “Active”.
